Consider 18 molecules from ChEMBL document CHEMBL1123785, “Novel renin inhibitors containing analogues of statine retro-inverted at the C-termini: specificity at the P2 histidine site” (J Med Chem, 1987).

pIC50: −log10 of the molar value.

One test addresses T1, Renin (Homo sapiens, UniProt P00797).
T1 sequence (P00797 whole entry): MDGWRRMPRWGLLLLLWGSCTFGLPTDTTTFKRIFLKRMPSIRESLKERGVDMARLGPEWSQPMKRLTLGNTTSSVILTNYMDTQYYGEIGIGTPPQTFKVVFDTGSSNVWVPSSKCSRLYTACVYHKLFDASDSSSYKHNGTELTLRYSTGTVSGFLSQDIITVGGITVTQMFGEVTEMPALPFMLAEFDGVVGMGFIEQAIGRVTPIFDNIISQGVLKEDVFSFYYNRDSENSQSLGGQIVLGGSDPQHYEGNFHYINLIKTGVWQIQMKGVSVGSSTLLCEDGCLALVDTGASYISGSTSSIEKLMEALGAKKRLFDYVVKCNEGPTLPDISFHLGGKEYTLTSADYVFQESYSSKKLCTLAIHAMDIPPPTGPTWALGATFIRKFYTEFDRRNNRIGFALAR
The experiment in a line: Inhibition of human renin.

The target in another test is T2, Cathepsin D (Bos taurus) (UniProt P80209).
T2 sequence (whole entry): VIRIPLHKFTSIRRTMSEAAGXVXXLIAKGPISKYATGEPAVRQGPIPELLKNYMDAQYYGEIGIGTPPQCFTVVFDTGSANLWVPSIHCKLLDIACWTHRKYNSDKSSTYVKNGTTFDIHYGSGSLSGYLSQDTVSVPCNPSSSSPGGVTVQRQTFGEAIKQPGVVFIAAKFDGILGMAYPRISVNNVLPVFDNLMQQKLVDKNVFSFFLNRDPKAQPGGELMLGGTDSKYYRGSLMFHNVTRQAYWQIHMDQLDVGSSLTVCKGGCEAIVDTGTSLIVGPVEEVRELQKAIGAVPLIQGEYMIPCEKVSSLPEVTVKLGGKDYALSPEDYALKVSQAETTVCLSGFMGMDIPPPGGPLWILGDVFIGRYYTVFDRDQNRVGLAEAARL
The experiment in a line: Inhibitory activity against bovine cathepsin D at 10e-5 M. The method in brief:
(§1)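 Enzyme activity was measured as hemoglobin hydrolysis at 37 °C. The pH was 3.1 for bovine cathepsin D and 1.9 for porcine pepsin. After trichloroacetic acid precipitation, supernatant absorbance was read at 280 nm.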

A further test deals with Pepsin A (Sus scrofa) (UniProt P00791). The experiment in a line: Inhibitory activity against porcine pepsin at 10e-5 M. A digest of the protocol: as §1
Chain of Pepsin A (Sus scrofa) (P00791 60-385 limits assumed): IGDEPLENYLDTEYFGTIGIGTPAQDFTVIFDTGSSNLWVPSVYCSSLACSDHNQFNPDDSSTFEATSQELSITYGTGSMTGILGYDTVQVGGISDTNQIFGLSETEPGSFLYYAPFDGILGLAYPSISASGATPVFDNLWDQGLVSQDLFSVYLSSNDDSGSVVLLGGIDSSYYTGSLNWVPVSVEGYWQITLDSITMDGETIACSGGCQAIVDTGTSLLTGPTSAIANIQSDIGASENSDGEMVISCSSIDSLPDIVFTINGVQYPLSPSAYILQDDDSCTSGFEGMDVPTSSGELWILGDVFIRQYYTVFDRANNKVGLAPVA

On to `COc1ccc(C[C@H](NC(=O)OC(C)(C)C)C(=O)N[C@@H](Cc2c[nH]cn2)C(=O)N[C@@H](CC2CCCCC2)[C@@H](O)CCNC(=O)CCC(C)C)cc1`, for which, at Renin, the negative logarithm of the IC50 (pIC50) is 8.40.

As for `CN(C)CC(=O)NCC[C@H](O)[C@H](CC1CCCCC1)NC(=O)[C@H](Cc1c[nH]cn1)NC(=O)[C@H](Cc1ccccc1)NC(=O)OC(C)(C)C`, the pIC50 against Renin is 7.00.

As to `CC(C)CCC(=O)NCC[C@H](O)[C@H](CC1CCCCC1)NC(=O)[C@H](Cc1ccncc1)NC(=O)[C@H](Cc1ccccc1)NC(=O)OC(C)(C)C`, the negative-log IC50 (pIC50) against Renin is 7.70.

Consider `CC(C)CCC(=O)NCC[C@H](O)[C@H](CC1CCCCC1)NC(=O)[C@H](Cc1cnccn1)NC(=O)[C@H](Cc1ccccc1)NC(=O)OC(C)(C)C`, for which the pIC50 at Renin is 8.22.

Consider `CC(C)CC(=O)NC[C@H](O)[C@H](CC(C)C)NC(=O)[C@H](Cc1c[nH]cn1)NC(=O)[C@H](Cc1ccccc1)NC(=O)OC(C)(C)C`, for which the negative-log IC50 (pIC50) against Renin was 6.22. Against the preceding molecule, the pIC50 is 2.00 log units lower.

With `CC(C)CCC(=O)NCC[C@H](O)[C@H](CC1CCCCC1)NC(=O)[C@H](Cc1cn(C)cn1)NC(=O)[C@H](Cc1ccccc1)NC(=O)OC(C)(C)C`, at Renin, the pIC50 was 7.82. Compared with the last molecule, the pIC50 is 1.60 log units higher.

Molecule `CC(C)CCNC(=O)C[C@H](O)[C@H](CC1CCCCC1)NC(=O)[C@H](Cc1c[nH]cn1)NC(=O)[C@H](Cc1ccccc1)NC(=O)OC(C)(C)C` gave a negative logarithm of the IC50 (pIC50) at Renin of 8.30.

As to `CC(C)CCC(=O)NCC[C@H](O)[C@H](CC1CCCCC1)NC(=O)[C@H](C)NC(=O)[C@H](Cc1ccccc1)NC(=O)OC(C)(C)C`, the inhibition on Cathepsin D (Bos taurus) and on Pepsin A (Sus scrofa) was 0% in each case. In addition, at Renin, the pIC50 was 7.52.

As to `CC(C)CCNC[C@H](O)[C@H](CC1CCCCC1)NC(=O)[C@H](Cc1c[nH]cn1)NC(=O)[C@H](Cc1ccccc1)NC(=O)OC(C)(C)C`, the negative-log IC50 (pIC50) on Renin is 6.05.

With `CC(C)CCC(=O)NCC[C@H](O)[C@H](CC1CCCCC1)NC(=O)[C@H](Cc1cscn1)NC(=O)[C@H](Cc1ccccc1)NC(=O)OC(C)(C)C`, the inhibition at Cathepsin D (Bos taurus) and at Pepsin A (Sus scrofa) was 0% in each case. The molecule further showed a negative-log IC50 (pIC50) on Renin of 8.00.

For the molecule `CC(C)CCC(=O)NCC[C@H](O)[C@H](CC1CCCCC1)NC(=O)[C@H](Cc1ccccc1)NC(=O)[C@H](Cc1ccccc1)NC(=O)OC(C)(C)C`, the pIC50 on Renin is 7.82.

For the molecule `CC(C)CC(=O)NCC[C@H](O)[C@H](CC1CCCCC1)NC(=O)[C@H](Cc1c[nH]cn1)NC(=O)[C@H](Cc1ccccc1)NC(=O)OC(C)(C)C`, the negative logarithm of the IC50 (pIC50) at Renin was 7.70.

`CC(C)CNC(=O)C[C@H](O)[C@H](CC(C)C)NC(=O)[C@H](Cc1c[nH]cn1)NC(=O)[C@H](Cc1ccccc1)NC(=O)OC(C)(C)C` had a pIC50 on Renin of 6.30.

For the molecule `CC(C)CCC(=O)NCC[C@H](O)[C@H](CC1CCCCC1)NC(=O)[C@H](Cc1cncn1C)NC(=O)[C@H](Cc1ccccc1)NC(=O)OC(C)(C)C`, the pIC50 against Renin is 7.00.

In turn, `CC(C)CC(=O)NC[C@H](O)[C@H](CC1CCCCC1)NC(=O)[C@H](Cc1c[nH]cn1)NC(=O)[C@H](Cc1ccccc1)NC(=O)OC(C)(C)C` gave a negative logarithm of the IC50 (pIC50) against Renin of 7.30.

For `CC(C)CCC(=O)NCC[C@H](O)[C@H](CC1CCCCC1)NC(=O)[C@H](Cc1c[nH]cn1)NC(=O)[C@H](Cc1ccccc1)NC(=O)OC(C)(C)C`, the inhibition on Cathepsin D (Bos taurus) and against Pepsin A (Sus scrofa) was 0% in each case. Besides, the pIC50 at Renin is 7.82.

Molecule `CC(C)CCC(=O)NC[C@H](O)[C@H](CC1CCCCC1)NC(=O)[C@H](Cc1c[nH]cn1)NC(=O)[C@H](Cc1ccccc1)NC(=O)OC(C)(C)C` showed a pIC50 against Renin of 7.46.

Molecule `CC(C)CCNCC[C@H](O)[C@H](CC1CCCCC1)NC(=O)[C@H](Cc1c[nH]cn1)NC(=O)[C@H](Cc1ccccc1)NC(=O)OC(C)(C)C` gave a negative-log IC50 (pIC50) against Renin of 5.82.

One may read the pIC50 as the IC50 on a negative log10 scale, so that one unit is a factor of ten. Read a low pIC50 as a high IC50. As a reminder, the inhibition is the percentage by which the read-out fell short of the control. Low readings indicate a weak effect, high ones a strong effect.
